Assay [1] in a line: inhibitors of TNFa-induced NFkB p65 translocation, primary screen, imaging, HUVEC, MLSMR starter and 10KST1 sets (AID 438;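 active = inhibition above 20% together with a positive visual image hit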;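 also: compound added about 3h40 before a 20 min TNFalpha stimulation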;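 as to inhibition: signal is the nuclear over cytoplasmic p65 intensity ratio per well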). To be noted: HUVEC TNFa-induced p65 nuclear translocation; cell count: measured here: nuclei count (cytotoxicity indicator), at 2.08 µM; inhibition: at 2 µM, stronger effect = higher value, 0% TNFa-plus-vehicle, 100% no-TNFa wells.
A short description of assay [2]: endothelial E-selectin expression blockers – imaging, HUVEC, immunofluorescence, MLSMR starter and 10KST1 sets, primary screen (AID 487;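 active = visually confirmed hit in the image check and inhibition above 20%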;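 as to inhibition: signal is fraction of cell area covered by stained E-selectin grains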;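 as to nuclei count: 100% = median nuclei count of all wells on the same plate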). To be noted: HUVEC TNFalpha-induced E-selectin immunofluorescence imaging, at 2 µM; inhibition: stronger effect = higher value; nuclei count: measured here: cell number, toxicity.
The nature of assay [3]: Primary imaging screen for DUSP6 inhibitors that restore phospho-Erk in transfected HeLa cells, chemical complementation (AID 609;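 active = compounds giving at least 50% inhibition in the cell-based MKP-3 phosphatase rescue imaging test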;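 as to inhibition: phospho-Erk level distribution per well compared with pooled transfected vehicle control wells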). The note with it: HeLa MKP-3 transfected, phospho-Erk imaging KS statistic, at 10 µM, cells stimulated with TPA for 15 min.
Assay [4] concerns the target Dual specificity protein phosphatase 6 (Homo sapiens) (UniProt Q16828). Described as above. To be noted: HeLa MKP-3 transfected, phospho-Erk imaging KS statistic; at 10 µM; stronger effect = higher value; cells stimulated with TPA for 15 min.
For assay [5], the target named is Voltage-gated potassium channel subunit beta-2 (Rattus norvegicus) (UniProt P62483). Put plainly: inhibitors of rat Kvbeta2 reductase activity – biochemical, NADPH fluorescence, primary screen (AID 622;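 active = fluorescence slope higher than the sample average by over 3 SD, cut at about -0.22 in these data, passing the limit was not always enough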;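 also: slope of raw intensity against log time taken from 70 to 1610 s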). To be noted: recombinant KvBeta, 4-cyanobenzaldehyde reduction, at 10 µM, stronger effect = higher value.
Assay [6] shares this target. Put plainly: enhancers of rat Kvbeta2 NADPH turnover – biochemical, NADPH fluorescence, primary screen (AID 623).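 Also: fluorescence intensity change per second fitted from 20 to 320 s.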 The note with it: Recombinant KvBeta, NADPH fluorescence decrease slope, 10 min; at 10 µM; stronger effect = lower value.
For assay [7], the target named is Muscarinic acetylcholine receptor M4 (Homo sapiens) (UniProt P08173). Put plainly: M4-linked GIRK flux change, two-sided – cell-based, HEK293 M4/GIRK, thallium flux, BTC-AM, M4 allosteric agonist project, primary screen (AID 625;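 active = fluorescence slope after compound addition differing from the mean of all tested samples at 99.7% confidence, mostly higher but some lower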;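 also: thallium influx through GIRK channels coupled to M4 in HEK293 cells with BTC-AM dye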). The note with it: at 10 µM, actives lie on both sides. The gist of the method: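 Material: M4/GIRK1/GIRK2 stable HEK293 cell line. Medium: pH 7.3 thallium assay buffer. Dosing: single compound concentration, 10 µM final. Schedule: 1 h dye loading, 2 min kinetic read. Measured by: kinetic fluorescence with BTC-AM dye. Read-out: post-addition slope, 15–24 s, of baseline-normalized fluorescence. Benchmarks: carbachol and DMSO controls.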

The nature of assay [8]: inhibitors of larval lipid processing in zebrafish, primary screen, whole organism, PED6 fluorescence, gall bladder and intestine (AID 686;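 active = a full or partial loss of lipid-probe fluorescence in the fish gall bladder, intestine or both, judged by eye; inactive = no fluorescence loss, or compound toxic to the fish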;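 also: larvae 5 to 7 days old with five fish per well; signal comes from phospholipase A2 cleavage of quenched PED6 carried via bile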). The note with it: Zebrafish larvae PED6 lipid processing, fluorescence scoring; screened at 20 µM (by protocol). The gist of the method: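 System: live zebrafish larvae aged 5-7 days, whole organism; measure: graded gall bladder and intestinal fluorescence inhibition per well; incubation: overnight exposure; reagent: ingested quenched lipid PED6 at 100 nM; signal: By-eye fluorescence microscopy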

The nature of assay [9]: loss of swimming-algae plug formation – whole organism, Chlamydomonas reinhardtii, WT vs cilia-less mutant, absorbance, 96-well, primary screen (AID 463189;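 active = inhibition at or above 50% relative to wild type and mutant plate controls; inactive = inhibition below 50%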;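 also: 0% = wild type cc124 cells in DMSO and 100% = ciliumless bld1 mutant cells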). The note with it: Chlamydomonas reinhardtii gravitaxis, OD600 absorbance, 2 days; at 10 µM; stronger effect = higher value.
Setting [10] is: measured here: cell density z-score.
The mark [11] stands for this setting: measured here: nuclear c-Myc green intensity z-score.
Setting [12] is: measured here: nuclear pErk red intensity z-score, stronger effect = higher value.

The values below come from PubChem BioAssay.

Calls of active or inactive are those of the source.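 The calls were made as follows, unless noted: active = NADPH fluorescence slope more negative than the mean of all samples by about 3 SD, 99.7% confidence; inactive = the rest.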

Chain of Muscarinic acetylcholine receptor M4 (Homo sapiens) (P08173 whole entry, looked up): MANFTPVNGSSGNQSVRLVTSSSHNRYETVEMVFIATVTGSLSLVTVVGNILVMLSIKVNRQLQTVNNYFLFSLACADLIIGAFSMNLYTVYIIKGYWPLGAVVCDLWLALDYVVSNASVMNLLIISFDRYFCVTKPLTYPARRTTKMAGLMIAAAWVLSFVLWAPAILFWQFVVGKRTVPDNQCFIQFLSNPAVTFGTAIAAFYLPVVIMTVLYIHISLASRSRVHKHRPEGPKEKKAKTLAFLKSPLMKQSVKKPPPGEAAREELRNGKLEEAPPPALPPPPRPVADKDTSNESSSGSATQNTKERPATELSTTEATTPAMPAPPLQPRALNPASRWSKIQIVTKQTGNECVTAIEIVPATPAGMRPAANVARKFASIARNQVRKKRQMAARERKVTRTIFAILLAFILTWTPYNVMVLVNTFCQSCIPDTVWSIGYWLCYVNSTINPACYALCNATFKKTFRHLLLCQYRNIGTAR
Chain of Voltage-gated potassium channel subunit beta-2 (Rattus norvegicus) (P62483 whole entry, looked up): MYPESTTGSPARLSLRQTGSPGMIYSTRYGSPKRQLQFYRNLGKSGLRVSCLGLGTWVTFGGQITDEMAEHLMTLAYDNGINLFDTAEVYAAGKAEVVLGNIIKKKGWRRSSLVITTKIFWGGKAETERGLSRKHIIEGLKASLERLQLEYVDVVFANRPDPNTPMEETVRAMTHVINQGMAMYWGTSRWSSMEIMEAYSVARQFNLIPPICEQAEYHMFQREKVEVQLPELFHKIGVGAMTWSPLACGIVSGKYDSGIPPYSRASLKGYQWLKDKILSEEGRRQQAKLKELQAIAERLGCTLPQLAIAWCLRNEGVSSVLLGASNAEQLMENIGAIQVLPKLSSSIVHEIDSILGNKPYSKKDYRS
Chain of Dual specificity protein phosphatase 6 (Homo sapiens) (Q16828 whole entry, looked up): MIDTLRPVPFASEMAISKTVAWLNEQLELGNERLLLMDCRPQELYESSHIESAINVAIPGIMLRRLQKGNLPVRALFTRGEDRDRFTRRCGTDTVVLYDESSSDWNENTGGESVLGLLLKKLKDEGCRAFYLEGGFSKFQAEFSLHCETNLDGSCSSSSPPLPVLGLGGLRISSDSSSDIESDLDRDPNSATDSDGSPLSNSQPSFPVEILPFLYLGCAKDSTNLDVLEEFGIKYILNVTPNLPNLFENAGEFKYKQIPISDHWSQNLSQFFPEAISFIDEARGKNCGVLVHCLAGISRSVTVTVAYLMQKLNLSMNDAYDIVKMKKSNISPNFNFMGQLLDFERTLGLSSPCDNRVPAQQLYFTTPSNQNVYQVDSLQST

As to `CCN(CC)Cc1c(O)ccc2c(C)c(CC(=O)OC)c(=O)oc12`, in [1], the cell count is 660. For the same compound, the inhibition (commonly the change of the read-out against control, counted positive when it falls) in [1] was -1.4% (inactive); in [2], 1.9% (inactive); in [4], 2.71% (inactive); in assay [9], 5.82% (inactive). Also, the nuclei count in [2] was 145%. The z-score was 0.613 in assay [3] (setting [10]), -0.319 in assay [3] (setting [11]) and -0.573 in assay [3] (setting [12]). Moreover, the fluorescence slope was -0.0165 (inactive) in [5] and 0.00599 (inactive) in assay [7]. Besides, the NADPH fluorescence slope in assay [6] was -6.9e-06 (inactive). In addition, in assay [8], the call was inactive.

For `COc1cc(/C=N/n2nnnc2N)ccc1O`, in assay [1], the cell count was found to be 594. For the same compound, the inhibition in [1] was -13% (inactive); in [2], -19.6% (inactive); in assay [4] it was 17.7% (inactive); in assay [9] it was 14% (inactive). Also, the nuclei count in assay [2] was determined as 150%. The z-score was 0.109 in [3] (setting [10]), -0.705 in assay [3] (setting [11]) and -0.571 in assay [3] (setting [12]). The fluorescence slope in [5] was -0.448 (inactive); in assay [7], 0.00627 (inactive). In assay [6], the NADPH fluorescence slope was -0.000221 (inactive). In addition, the outcome in assay [8] was inactive.

Regarding `Cc1cccc(OCCN2CSC(=S)N(C)C2)c1`, the cell count in assay [1] turned out to be 542. For the same compound, the inhibition was -14.5% (inactive) in assay [1], -138% (inactive) in assay [2], 9.42% (inactive) in assay [4] and 45.3% (inactive) in assay [9]. In addition, in assay [2], the nuclei count amounted to 129%. The z-score in assay [3] (setting [10]) is 0.0536; in [3] (setting [11]) it was -1.14; in assay [3] (setting [12]) it was 0.0169. Moreover, the fluorescence slope in [5] was -0.494 (inactive); in assay [7], 0.0046 (inactive). Moreover, in assay [6], the NADPH fluorescence slope is -7.6e-05 (inactive). For the same compound, in assay [8], the outcome is “inactive; toxic”.

For `CCC(=O)N(Cc1cccs1)C1CCOC(C)(C)C1` (centres undefined), the cell count in [1] came out at 541. Further, the inhibition was 6.5% (inactive) in assay [1], 6.3% (inactive) in assay [2], 1.9e-07% (inactive) in assay [4] and 11.9% (inactive) in assay [9]. Further, in [2], the nuclei count amounted to 166%. The z-score is 0.577 in assay [3] (setting [10]), -0.186 in assay [3] (setting [11]) and 0.0071 in [3] (setting [12]). For the same compound, the fluorescence slope was -0.389 (inactive) in assay [5] and 0.00514 (inactive) in [7]. Further, the NADPH fluorescence slope in assay [6] was -3e-05 (inactive). In addition, in assay [8], the outcome was inactive.

As to `Cc1ccc(CNC(=O)c2cc3c(=O)n4ccccc4nc3n(CC3CCCO3)c2=N)cc1` (centres undefined), the cell count in [1] worked out at 542. The inhibition was -11.9% (inactive) in assay [1], -40.3% (inactive) in assay [2], 2.71% (inactive) in assay [4] and 32.5% (inactive) in [9]. Besides, the nuclei count in assay [2] was 93.4%. The z-score is -0.636 in [3] (setting [10]), 0.681 in assay [3] (setting [11]) and -1.25 in assay [3] (setting [12]). Besides, the figures for the fluorescence slope in assay [5] and in assay [7] were -0.331 (inactive) and -0.000734 (active), respectively. Also, the NADPH fluorescence slope in assay [6] was -2.1e-05 (inactive). Moreover, the compound was called inactive in assay [8].

As to `Cn1c(OCc2cccnc2)nc2c1c(=O)n(Cc1ccccc1)c(=O)n2C`, the cell count in [1] was determined as 719. Moreover, the inhibition in assay [1] was -11.2% (inactive); in assay [2], -145% (inactive); in assay [4], 25.8% (inactive); in [9], 21.1% (inactive). The compound further gave a nuclei count in assay [2] of 176%. In addition, the z-score in assay [3] (setting [10]) is 1.38; in assay [3] (setting [11]), -0.255; in assay [3] (setting [12]), -1.04. The results for the fluorescence slope in assay [5] and in assay [7] were -0.489 (inactive) and 0.00844 (inactive), respectively. The NADPH fluorescence slope in [6] was -5.3e-05 (inactive). In addition, the compound was classed as inactive in [8].

`CN(CCCCCC(=O)/C=N/O)Cc1ccccc1`: in assay [1], the cell count was found to be 673. For the same compound, the inhibition in assay [1] is -7.2% (inactive); in [2], -29.9% (inactive); in assay [4], -9.53% (inactive); in assay [9], 23.8% (inactive). This compound returned a nuclei count in assay [2] of 182%. The z-score was -0.259 in [3] (setting [10]), -0.553 in assay [3] (setting [11]) and -0.0581 in [3] (setting [12]). Also, the fluorescence slope in [5] was -0.493 (inactive); in assay [7] it was 0.00525 (inactive). Also, the NADPH fluorescence slope in assay [6] was -9.8e-05 (inactive). Further, in [8], the compound was called inactive.

`Cn1c(NCc2ccccc2)nc2c1c(=O)n(Cc1ccc(Br)cc1)c(=O)n2C`: the cell count in assay [1] worked out at 696. For the same compound, the inhibition in assay [1] is -21.9% (inactive); in assay [2], -78.3% (inactive); in assay [4], 13.9% (inactive); in [9] it was 36.1% (inactive). Moreover, the nuclei count in assay [2] was found to be 171%. For the same compound, the z-score amounted to 0.333 in assay [3] (setting [10]), 0.526 in [3] (setting [11]) and 0.876 in assay [3] (setting [12]). Moreover, the fluorescence slope is -0.47 (inactive) in [5] and 0.00559 (inactive) in assay [7]. For the same compound, in assay [6], the NADPH fluorescence slope is -5.2e-05 (inactive). Further, the compound was classed as inactive in assay [8].

Regarding `N#Cc1c(NCCCO)nc(-c2ccccc2)c2c1CCCC2`, the cell count in assay [1] came to 598. In addition, the inhibition was -4.5% (inactive) in [1], -60.9% (inactive) in assay [2], -0.233% (inactive) in assay [4] and 0.512% (inactive) in [9]. In addition, the nuclei count in [2] was 154%. Moreover, the z-score in assay [3] (setting [10]) is -0.266; in assay [3] (setting [11]), 0.00477; in [3] (setting [12]), 1.17. Moreover, the results for the fluorescence slope in assay [5] and in assay [7] were -0.435 (inactive) and 0.00541 (inactive), respectively. The NADPH fluorescence slope in assay [6] is -0.000107 (inactive). The result in assay [8] was inactive.

As for `CCCCc1cc(=O)oc2c(CN3CCCC3)c(O)ccc12`, the cell count in [1] stood at 600. Besides, the inhibition in assay [1] is -1.9% (inactive); in [2] it was 32.2% (inactive); in assay [4] it was 4.37% (inactive); in assay [9], -2.81% (inactive). This compound also came in with a nuclei count in assay [2] of 151%. In addition, the z-score in assay [3] (setting [10]) was 0.99; in [3] (setting [11]) it was -0.992; in assay [3] (setting [12]), -0.105. The fluorescence slope was -0.0163 (inactive) in assay [5] and 0.00474 (inactive) in assay [7]. Further, the NADPH fluorescence slope in [6] was 5.9e-06 (inactive). Moreover, the compound was classed as inactive in assay [8].

Consider `CC(C)OCCCNc1ncnc2c1cnn2-c1ccccc1`, for which the cell count in [1] came to 571. The inhibition in assay [1] is -10.1% (inactive); in assay [2], 45.3% (inactive); in assay [4] it was 15.4% (inactive); in assay [9], 18.2% (inactive). Besides, in assay [2], the nuclei count stood at 117%. The results for the z-score in assay [3] (setting [10]), in assay [3] (setting [11]) and in assay [3] (setting [12]) were 0.477, 1.09 and -0.0471, respectively. The fluorescence slope in assay [5] was -0.377 (inactive); in assay [7], 0.00537 (inactive). In addition, the NADPH fluorescence slope in [6] was -5.1e-05 (inactive). Moreover, the call in assay [8] was inactive.

Turning to `COC(=O)CC(=O)Cc1nc(N)nc(Nc2ccc(C)c(C)c2)n1`, the cell count in [1] was found to be 628. Also, the inhibition in assay [1] is 1.8% (inactive); in assay [2], -16.8% (inactive); in assay [4] it was -0.233% (inactive); in [9], 1.81% (inactive). In addition, in assay [2], the nuclei count was 133%. Also, the z-score amounted to 0.15 in assay [3] (setting [10]), 0.484 in [3] (setting [11]) and 0.858 in [3] (setting [12]). The fluorescence slope was -0.442 (inactive) in [5] and 0.00526 (inactive) in [7]. Besides, the NADPH fluorescence slope in assay [6] is -3e-05 (inactive). Moreover, the compound was classed as inactive in assay [8].

Turning to `CCOc1ccc(C2C(C#N)=C(N)Oc3cc(C)n(CCN4CCOCC4)c(=O)c32)cc1OCC` (centres undefined), in assay [1], the cell count is 556. Further, the inhibition in assay [1] is -10.8% (inactive); in assay [2] it was -15.2% (inactive); in [4], -10.1% (inactive); in [9] it was 7.88% (inactive). Moreover, in assay [2], the nuclei count is 167%. For the same compound, the values for the z-score in assay [3] (setting [10]), in [3] (setting [11]) and in assay [3] (setting [12]) were -0.219, 1.25 and -0.841, respectively. Besides, the fluorescence slope in assay [5] is -0.458 (inactive); in assay [7], 0.0054 (inactive). In addition, the NADPH fluorescence slope in [6] was -4.1e-05 (inactive). The result in assay [8] was inactive.
